Measurements published in ChEMBL document CHEMBL1137302 (J Med Chem, 2006).
Calls of active or inactive are those of the source. The calls are words filed in the database; no cut-off is given here.

Columns and labels:
[1] = AUC in dog at 1 mg/kg, po; format: ADME, organism-based, Canis lupus familiaris; set-up: dose 1 mg/kg, route oral; settings: plasma
In short: (§1)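 Single 1 mg/kg dose given iv, sc or orally to Sprague-Dawley rats, dogs and monkeys; plasma concentrations followed over time (mean ± SEM, n = 3). Cmax, AUC, half-life, clearance and bioavailability calculated from the curves.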

[2] = AUC in monkey at 1 mg/kg, po; format: ADME, organism-based, Macaca mulatta; set-up: dose 1 mg/kg, route oral; settings: rhesus monkey, plasma; in short: as §1
[3] = target: T1, D(4) dopamine receptor (Rattus norvegicus) (UniProt P30729); test: Agonist activity at rat D4 receptor in HEK293 cells co-expressing Galphaqo5 by FLIPR relative to dopamine; format: functional, cell-based
T1 sequence (whole entry): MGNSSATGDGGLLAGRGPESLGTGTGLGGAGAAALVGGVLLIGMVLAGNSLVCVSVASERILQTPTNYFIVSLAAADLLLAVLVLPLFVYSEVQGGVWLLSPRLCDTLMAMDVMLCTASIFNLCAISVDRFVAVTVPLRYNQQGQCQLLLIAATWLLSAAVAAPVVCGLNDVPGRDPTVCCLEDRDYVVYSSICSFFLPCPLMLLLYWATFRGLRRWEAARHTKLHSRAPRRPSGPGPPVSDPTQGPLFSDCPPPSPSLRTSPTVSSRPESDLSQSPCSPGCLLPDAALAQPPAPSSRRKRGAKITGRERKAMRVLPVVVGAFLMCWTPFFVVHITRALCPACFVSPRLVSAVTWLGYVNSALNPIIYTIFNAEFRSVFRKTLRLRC

[4] = target: Phosphodiesterase 4 (Homo sapiens) (UniProt P27815+Q08499+Q07343+Q08493); test: Activity at PDE4 at 10 uM; format: protein assay
In short: (§2)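 Broad selectivity panel (over 70 receptors, ion channels and neuronal receptors, PDE1-6 included) run at a single 10 µM concentration.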

[5] = target: Phosphodiesterase 6 (Homo sapiens) (UniProt Q13956+P18545+P35913+O43924+P16499+P51160); test: Activity at PDE6 at 10 uM; format: protein assay; in short: as §2
[6] = Cmax in rat at 1 mg/kg, sc; format: ADME, organism-based; set-up: dose 1 mg/kg, route subcutaneous; settings: in vivo; in short: as §1
hERG = hERG (Homo sapiens, UniProt Q12809); test: Blockade of current at hERG expressed in HEK293 cells at 3 ug/mL; format: cell-based; settings: HEK293 cells that express hERG
In short: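 hERG stably expressed in HEK293 cells; whole-cell voltage clamp. Pipette: K aspartate/KCl/EGTA/MgATP, pH 7.3. Bath: NaCl-based HEPES, pH 7.4. Compound dissolved in DMSO (≤0.1%), one concentration per cell. Steps to -25 to +50 mV for 3 s, then -50 mV for 4 s, from -80 mV every 15 s; tail current measured against DMSO vehicle.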

[7] = target: T2, D(4) dopamine receptor (Homo sapiens) (UniProt P21917); test: Activity at human D4.4 receptor in HEK293 cells co-expressing Galphaqo5 by FLIPR; format: functional, cell-based; settings: filed as agonist
T2 sequence (whole entry): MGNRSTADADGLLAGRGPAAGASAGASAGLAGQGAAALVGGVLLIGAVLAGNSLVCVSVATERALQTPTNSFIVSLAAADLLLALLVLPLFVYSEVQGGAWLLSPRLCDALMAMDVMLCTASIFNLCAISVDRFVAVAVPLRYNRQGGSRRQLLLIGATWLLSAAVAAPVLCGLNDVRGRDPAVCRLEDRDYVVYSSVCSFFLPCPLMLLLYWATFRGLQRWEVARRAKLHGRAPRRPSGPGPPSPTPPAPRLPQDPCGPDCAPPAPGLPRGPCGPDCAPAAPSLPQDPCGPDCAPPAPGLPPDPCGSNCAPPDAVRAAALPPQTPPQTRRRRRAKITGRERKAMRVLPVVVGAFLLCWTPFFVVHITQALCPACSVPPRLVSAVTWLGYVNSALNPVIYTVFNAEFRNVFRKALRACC

[8] = target: cGMP-specific 3',5'-cyclic phosphodiesterase (Homo sapiens) (UniProt O76074); test: Activity at PDE5 at 10 uM; in short: as §2
[9] = AUC in rat at 1 mg/kg, sc; format: ADME, organism-based; set-up: dose 1 mg/kg, route subcutaneous; settings: plasma; in short: as §1
D(2) dopamine receptor [10] = target: T3, D(2) dopamine receptor (Homo sapiens, UniProt P14416); test: Agonist activity at human D2 receptor in HEK293 cells coexpressing G-alpha-qo5 by FLIPR relative to dopamine upto 10 uM; format: functional, cell-based
In short: (§3)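 Ca2+ flux by FLIPR in HEK cells cotransfected with the D2 receptor (human, ferret or rat) plus chimeric G protein Gqo5.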

[11] = Half life in rat at 1 mg/kg, sc; format: ADME, organism-based; set-up: dose 1 mg/kg, route subcutaneous; settings: in vivo; in short: as §1
[12] = target: Phosphodiesterase 3 (Homo sapiens) (UniProt Q14432+Q13370); test: Activity at PDE3 at 10 uM; format: protein assay; in short: as §2
[13] = Bioavailability in rat at 1 mg/kg, sc; format: ADME, organism-based; settings: in vivo; in short: as §1
[14] = target: D(3) dopamine receptor (Homo sapiens) (UniProt P35462); test: Agonist activity at human D3 receptor in HEK293 cells coexpressing G-alpha-qo5 by FLIPR upto 10 uM; format: functional, cell-based
[15] = Cmax in monkey at 1 mg/kg, po; format: ADME, organism-based, Macaca mulatta; set-up: dose 1 mg/kg, route oral; settings: rhesus monkey, in vivo; in short: as §1
[16] = target: D(2) dopamine receptor (Rattus norvegicus) (UniProt P61169); test: Agonist activity at rat D2 receptor in HEK293 cells coexpressing G-alpha-qo5 by FLIPR relative to dopamine upto 10 uM; format: functional, cell-based; in short: as §3
[17] = Cmax in dog at 1 mg/kg, po; format: ADME, organism-based, Canis lupus familiaris; set-up: dose 1 mg/kg, route oral; settings: in vivo; in short: as §1
D(4) dopamine receptor = target: T4, D(4) dopamine receptor (Homo sapiens, UniProt P21917); test: Agonist activity at human D4.4 receptor in HEK293 cells coexpressing G-alpha-qo5 by FLIPR; format: functional, cell-based
T4 sequence (P21917 whole entry): T2 sequence (whole entry)

[18] = Bioavailability in rat at 1 mg/kg, po; format: ADME, organism-based; settings: in vivo; in short: as §1
[19] = Bioavailability in monkey at 1 mg/kg, po; format: ADME, organism-based, Macaca mulatta; settings: rhesus monkey, in vivo; in short: as §1
Mustela putorius furo [20] = species on record: Mustela putorius furo; test: Induction of nausea in ferret; format: functional, organism-based
[21] = test system: D(2) dopamine receptor (Mustela putorius furo); test: Agonist activity at ferret D2 receptor in HEK293 cells coexpressing Galphaqo5 by FLIPR relative to dopamine upto 10 uM
[22] = Plasma clearance in iv dosed dog; format: ADME, organism-based, Canis lupus familiaris; in short: as §1
[23] = Effect on canine cardiac Purkinje fiber repolarization measured as prolongation of action potential duration at 1 ug/mL; format: functional, Canis lupus familiaris
In short: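 Canine Purkinje fibers impaled with 3 M KCl microelectrodes. Fibers accepted with resting potential below -80 mV and APD 300-500 ms. Paced at BCL 2 s, then 800 and 400 ms. Two ascending concentrations applied, each after 25 min equilibration. APD90 measured at all three rates.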

D(2) dopamine receptor [24] = target: T3, D(2) dopamine receptor; test: Binding affinity to human D2S receptor
[25] = Bioavailability in dog at 1 mg/kg, po; format: ADME, organism-based, Canis lupus familiaris; settings: in vivo; in short: as §1
Mustela putorius furo [26] = species on record: Mustela putorius furo; test: Induction of emesis in ferret; format: functional, organism-based
D(2) dopamine receptor [27] = target: T3, D(2) dopamine receptor; test: Displacement of [125I]7-OH-PIPAT from human D2L receptor expressed in HEK293 cell membrane; format: cell membranes
[28] = Half life in monkey at 1 mg/kg, po; format: ADME, organism-based, Macaca mulatta; set-up: dose 1 mg/kg, route oral; settings: rhesus monkey, in vivo; in short: as §1
[29] = Agonist activity at ferret D4 receptor in HEK293 cells coexpressing G-alpha-qo5 by FLIPR relative to dopamine; format: functional, Mustela putorius furo
[30] = AUC in rat at 1 mg/kg, po; format: ADME, organism-based; set-up: dose 1 mg/kg, route oral; settings: plasma; in short: as §1
[31] = Cmax in rat at 1 mg/kg, po; format: ADME, organism-based; set-up: dose 1 mg/kg, route oral; settings: in vivo; in short: as §1

T3 sequence (P14416 whole entry): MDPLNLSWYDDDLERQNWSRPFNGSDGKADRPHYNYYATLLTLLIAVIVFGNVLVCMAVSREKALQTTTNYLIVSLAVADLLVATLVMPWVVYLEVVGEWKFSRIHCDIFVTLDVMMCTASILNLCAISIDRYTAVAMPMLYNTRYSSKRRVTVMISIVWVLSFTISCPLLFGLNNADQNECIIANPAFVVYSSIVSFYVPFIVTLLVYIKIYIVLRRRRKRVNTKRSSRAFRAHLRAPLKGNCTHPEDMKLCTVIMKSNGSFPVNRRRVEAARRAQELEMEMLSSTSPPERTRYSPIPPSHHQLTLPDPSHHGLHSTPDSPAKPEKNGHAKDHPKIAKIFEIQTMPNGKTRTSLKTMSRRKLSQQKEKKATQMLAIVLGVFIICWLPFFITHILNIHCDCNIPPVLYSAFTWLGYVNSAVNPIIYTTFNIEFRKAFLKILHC
Sequence of hERG (Q12809 whole entry): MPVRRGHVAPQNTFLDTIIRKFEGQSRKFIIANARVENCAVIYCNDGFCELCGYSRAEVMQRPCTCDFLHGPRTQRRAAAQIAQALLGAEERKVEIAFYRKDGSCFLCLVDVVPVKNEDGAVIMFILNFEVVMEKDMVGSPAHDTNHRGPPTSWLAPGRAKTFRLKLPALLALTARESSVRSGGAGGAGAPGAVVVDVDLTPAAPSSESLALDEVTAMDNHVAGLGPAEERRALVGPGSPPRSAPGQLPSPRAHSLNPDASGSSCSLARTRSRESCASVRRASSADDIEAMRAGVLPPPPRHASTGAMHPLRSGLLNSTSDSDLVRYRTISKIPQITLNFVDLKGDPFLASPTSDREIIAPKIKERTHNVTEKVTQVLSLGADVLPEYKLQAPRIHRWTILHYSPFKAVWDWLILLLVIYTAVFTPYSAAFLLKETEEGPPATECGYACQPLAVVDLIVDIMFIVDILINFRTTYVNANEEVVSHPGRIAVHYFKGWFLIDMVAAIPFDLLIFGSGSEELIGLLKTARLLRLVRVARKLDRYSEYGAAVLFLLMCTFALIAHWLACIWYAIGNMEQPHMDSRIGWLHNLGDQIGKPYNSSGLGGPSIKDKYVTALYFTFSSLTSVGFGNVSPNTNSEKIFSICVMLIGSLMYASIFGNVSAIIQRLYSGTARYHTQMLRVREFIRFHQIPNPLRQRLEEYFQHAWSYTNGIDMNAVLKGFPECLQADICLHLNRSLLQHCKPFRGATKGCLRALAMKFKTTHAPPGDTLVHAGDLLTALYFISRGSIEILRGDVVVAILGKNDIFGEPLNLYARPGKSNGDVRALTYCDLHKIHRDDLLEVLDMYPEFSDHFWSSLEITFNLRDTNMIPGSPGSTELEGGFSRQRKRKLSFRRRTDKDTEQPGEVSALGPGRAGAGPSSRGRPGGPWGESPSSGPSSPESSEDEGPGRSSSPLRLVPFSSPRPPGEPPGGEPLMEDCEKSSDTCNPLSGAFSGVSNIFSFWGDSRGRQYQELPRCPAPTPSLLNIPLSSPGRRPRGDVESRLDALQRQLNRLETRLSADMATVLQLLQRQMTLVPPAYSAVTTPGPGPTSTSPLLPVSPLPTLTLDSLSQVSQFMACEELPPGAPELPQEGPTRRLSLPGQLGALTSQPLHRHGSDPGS
Sequence of D(3) dopamine receptor (Homo sapiens) (P35462 whole entry): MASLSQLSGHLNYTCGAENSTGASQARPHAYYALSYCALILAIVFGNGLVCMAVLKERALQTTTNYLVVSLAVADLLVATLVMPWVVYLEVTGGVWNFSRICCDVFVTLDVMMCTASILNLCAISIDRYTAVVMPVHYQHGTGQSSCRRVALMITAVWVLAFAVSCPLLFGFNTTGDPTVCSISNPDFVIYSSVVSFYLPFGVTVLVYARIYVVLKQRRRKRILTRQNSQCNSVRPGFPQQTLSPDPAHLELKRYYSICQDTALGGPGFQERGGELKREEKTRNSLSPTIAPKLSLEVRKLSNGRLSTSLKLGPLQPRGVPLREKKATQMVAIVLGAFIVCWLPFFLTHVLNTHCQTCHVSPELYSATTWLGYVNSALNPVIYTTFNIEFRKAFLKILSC
Sequence of D(2) dopamine receptor (Rattus norvegicus) (P61169 whole entry): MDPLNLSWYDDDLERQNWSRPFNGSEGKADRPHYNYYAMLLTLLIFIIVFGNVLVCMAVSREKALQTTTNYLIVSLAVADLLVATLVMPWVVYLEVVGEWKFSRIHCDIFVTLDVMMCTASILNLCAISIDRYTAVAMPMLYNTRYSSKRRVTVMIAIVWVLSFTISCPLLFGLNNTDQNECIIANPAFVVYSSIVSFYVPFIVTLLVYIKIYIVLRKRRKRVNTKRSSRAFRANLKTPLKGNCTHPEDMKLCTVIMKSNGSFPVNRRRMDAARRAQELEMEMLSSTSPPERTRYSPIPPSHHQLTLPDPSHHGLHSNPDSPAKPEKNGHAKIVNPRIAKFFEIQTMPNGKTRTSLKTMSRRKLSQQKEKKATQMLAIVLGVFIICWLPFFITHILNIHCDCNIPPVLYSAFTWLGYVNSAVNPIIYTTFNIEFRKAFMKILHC

Cc1cccc(C(=O)NCN2CCC(c3cccc[n+]3[O-])CC2)c1 showed an AUC [1] of 4280 ng·h/mL, an AUC [2] of 2280 ng·h/mL and an Efficacy [3] of 78%. For the same molecule, the Activity [4] was “inactive”, the Activity [5] was “inactive” and the Cmax [6] was 465 ng/mL. For the same molecule, the inhibition at 3 ug/mL (hERG) was 14.5%, the Activity [7] was “Agonist” and the Activity [8] was “inactive”. The AUC [9] was 1140 ng·h/mL, the Activity (D(2) dopamine receptor [10]) was “inactive” and the half-life [11] was 1.2 h. For the same molecule, the Activity [12] was “inactive”, the bioavailability [13] was 84% and the Activity [14] was “inactive”. The Cmax [15] was 660 ng/mL, the Activity [16] was “inactive” and the Cmax [17] was 1420 ng/mL. It also gave an EC50 (D(4) dopamine receptor) of 0.089 µM, a bioavailability [18] of 68% and a bioavailability [19] of 91%. The Activity (Mustela putorius furo [20]) was “inactive”, the Activity [21] was “inactive” and the clearance [22] was 3.33 mL/min/kg. The Activity [23] was 0.6%, the Ki (D(2) dopamine receptor [24]) was over 10 µM and the bioavailability [25] was 85%. For the same molecule, the Activity (Mustela putorius furo [26]) was “inactive”, the Ki (D(2) dopamine receptor [27]) was over 10 µM and the half-life [28] was 2 h. For the same molecule, the Efficacy [29] was 76%, the AUC [30] was 922 ng·h/mL and the Cmax [31] was 417 ng/mL.
